Tests used:
[1] = target: T1, Angiotensin-converting enzyme (Rattus norvegicus, UniProt P47820); assay: Inhibitory activity against Angiotensin I converting enzyme
T1 sequence (P47820 whole entry): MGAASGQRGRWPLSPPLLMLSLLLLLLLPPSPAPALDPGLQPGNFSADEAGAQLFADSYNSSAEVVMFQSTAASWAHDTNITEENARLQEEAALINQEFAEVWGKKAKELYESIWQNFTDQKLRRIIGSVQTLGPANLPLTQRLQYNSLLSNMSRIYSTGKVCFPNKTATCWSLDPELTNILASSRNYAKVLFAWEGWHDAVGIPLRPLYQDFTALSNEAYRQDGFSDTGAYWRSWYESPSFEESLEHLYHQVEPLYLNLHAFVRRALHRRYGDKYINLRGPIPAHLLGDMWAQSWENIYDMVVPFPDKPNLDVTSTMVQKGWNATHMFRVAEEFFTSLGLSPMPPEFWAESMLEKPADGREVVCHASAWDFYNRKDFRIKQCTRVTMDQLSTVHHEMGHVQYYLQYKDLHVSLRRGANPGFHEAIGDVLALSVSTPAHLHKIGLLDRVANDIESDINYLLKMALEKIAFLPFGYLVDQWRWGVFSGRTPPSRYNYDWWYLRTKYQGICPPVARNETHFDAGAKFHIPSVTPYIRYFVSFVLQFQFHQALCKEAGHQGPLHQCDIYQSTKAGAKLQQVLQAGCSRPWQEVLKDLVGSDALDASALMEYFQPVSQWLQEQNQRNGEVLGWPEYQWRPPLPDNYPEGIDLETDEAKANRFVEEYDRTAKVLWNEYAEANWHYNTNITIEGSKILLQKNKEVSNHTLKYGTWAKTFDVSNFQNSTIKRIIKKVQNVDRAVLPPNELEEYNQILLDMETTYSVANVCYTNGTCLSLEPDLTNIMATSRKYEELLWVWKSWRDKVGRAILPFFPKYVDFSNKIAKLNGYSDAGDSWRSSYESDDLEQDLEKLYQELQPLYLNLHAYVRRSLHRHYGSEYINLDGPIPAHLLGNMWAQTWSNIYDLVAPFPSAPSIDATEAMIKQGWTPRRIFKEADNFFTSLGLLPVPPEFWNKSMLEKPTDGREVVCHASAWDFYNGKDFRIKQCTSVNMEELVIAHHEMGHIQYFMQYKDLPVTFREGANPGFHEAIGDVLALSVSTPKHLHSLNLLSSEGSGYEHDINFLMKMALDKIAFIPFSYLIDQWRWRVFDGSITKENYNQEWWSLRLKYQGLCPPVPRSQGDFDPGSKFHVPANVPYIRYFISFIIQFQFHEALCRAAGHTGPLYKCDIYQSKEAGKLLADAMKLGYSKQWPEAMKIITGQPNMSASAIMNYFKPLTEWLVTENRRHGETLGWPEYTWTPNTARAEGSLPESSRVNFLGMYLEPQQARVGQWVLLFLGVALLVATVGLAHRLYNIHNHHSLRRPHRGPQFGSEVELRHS

[2] = target: T2, Angiotensin-converting enzyme (Rattus norvegicus) (UniProt P47820); assay: Compound was evaluated for ACE inhibitory activity in conscious normotensive rats at a dose 10 mg/kg given intravenously by determining percent reduction in Angiotensin I converting enzyme response; type: organism-based; design: dose 10 mg/kg
T2 sequence (whole entry): T1 sequence (P47820 whole entry)

Canis familiaris [3] = assay: Compound was evaluated for antihypertensive activity in conscious renal hypertensive dogs at a 10 mg/kg dose given orally; type: functional, Canis lupus familiaris; details: route oral
Procedure, shortened: (§1)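 Conscious mongrel dogs made hypertensive by bilateral renal artery constriction (Goldblatt). Drug given by gavage in gelatine capsules; systolic pressure fall vs 0 time, observed up to 7 h; Dunnett's t test.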

Canis familiaris [4] = assay: Compound was evaluated for antihypertensive activity in conscious renal hypertensive dogs at a 30 mg/kg dose given orally; type: functional, Canis lupus familiaris; details: route oral; procedure, shortened: as §1
[5] = target: T2, Angiotensin-converting enzyme (Rattus norvegicus); assay: Compound was evaluated for ACE inhibitory activity in conscious normotensive rats at a dose 1 mg/kg given intravenously by determining percent reduction in Angiotensin I converting enzyme response; type: organism-based; design: dose 1 mg/kg
[6] = target: T2, Angiotensin-converting enzyme (Rattus norvegicus); assay: Compound was evaluated for ACE inhibitory activity in conscious normotensive rats at a dose 10 mg/kg given intravenously by determining percent reduction in Angiotensin I converting enzyme; type: organism-based; design: dose 10 mg/kg

| SMILES | IC50 [1] | further results |
| --- | --- | --- |
| CC(C)(C)OC(=O)[C@@H]1CCCN1C(=O)[C@@H]1CCC(C)(C)[C@@H]1SC(=O)c1ccccc1 | 250 µM | – |
| CC(C)(C)OC(=O)[C@@H]1CCCN1C(=O)[C@H]1CCC(C)(C)[C@@H]1SC(=O)c1ccccc1 | 250 µM | – |
| O=C(S[C@H]1CC[C@@H]1C(=O)N1CCC[C@H]1C(=O)O)c1ccccc1 | 250 µM | Change in ACE response [2]: -30%; SBP decrease (Canis familiaris [3]): <10%; SBP decrease (Canis familiaris [4]): -19%; Reduction [5]: -18% |
| CC1(C)CC[C@H](C(=O)N2CCC[C@H]2C(=O)O)[C@H]1SC(=O)c1ccccc1 | 250 µM | – |
| CC(C)(C)OC(=O)[C@@H]1CCCN1C(=O)[C@H]1CCC[C@@H]1SC(=O)c1ccccc1 | 250 µM | – |
| CC(C)(C)OC(=O)[C@@H]1CCCN1C(=O)[C@@H]1CCC[C@H]1SC(=O)c1ccccc1 | 250 µM | – |
| O=C(O)[C@@H]1CCCN1C(=O)[C@H]1CCC[C@H]1S | 206 µM | – |
| CC(C)(C)OC(=O)[C@@H]1CCCN1C(=O)[C@@H]1CC[C@H]1SC(=O)c1ccccc1 | 250 µM | – |
| C[C@H](CS)C(=O)N1CCC[C@H]1C(=O)O [CAPTOPRIL] | – | SBP decrease (Canis familiaris [3]): -15%; SBP decrease (Canis familiaris [4]): -19% |
| CC(C)(C)OC(=O)[C@@H]1CCCN1C(=O)[C@H]1CC[C@@H]1SC(=O)c1ccccc1 | 250 µM | – |
| CC1(C)CC[C@@H](C(=O)N2CCC[C@H]2C(=O)O)[C@H]1SC(=O)c1ccccc1 | 250 µM | – |
| CC1(C)CC[C@@H](C(=O)N2CCC[C@H]2C(=O)O)[C@@H]1S | 215 µM | – |
| O=C(S[C@@H]1CCC[C@@H]1C(=O)N1CCC[C@H]1C(=O)O)c1ccccc1 | 250 µM | – |
| CC(C)(C)OC(=O)[C@@H]1CCCN1C(=O)[C@@H]1CCC[C@@H]1SC(=O)c1ccccc1 | 250 µM | – |
| O=C(S[C@H]1CCC[C@H]1C(=O)N1CCC[C@H]1C(=O)O)c1ccccc1 | 144 µM | – |
| CC1(C)CC[C@H](C(=O)N2CCC[C@H]2C(=O)O)[C@H]1S | 250 µM | – |

More lines, main results first:

| IC50 [1] | SMILES | further results |
| --- | --- | --- |
| 12.7 µM | O=C(O)[C@@H]1CCCN1C(=O)[C@H]1CC[C@@H]1S | – |
| 34.2 µM | O=C(O)[C@@H]1CCCN1C(=O)[C@H]1CCC[C@@H]1S | – |
| 124 µM | CC(C)(C)OC(=O)[C@@H]1CCCN1C(=O)[C@H]1CCC[C@H]1SC(=O)c1ccccc1 | – |
| 11.3 µM | O=C(O)[C@@H]1CCCN1C(=O)C1CCCCC1S (some centres not stated) | – |
| 1.64 µM | O=C(O)[C@@H]1CCCN1C(=O)C1CCCC1S (some centres not stated) | – |
| 19.5 µM | O=C(O)[C@@H]1CCCN1C(=O)[C@@H]1CCC[C@@H]1S | Change in ACE response [2]: -41%; SBP decrease (Canis familiaris [4]): <10%; Reduction [5]: -22% |
| 144 µM | O=C(S[C@H]1CCC[C@@H]1C(=O)N1CCC[C@H]1C(=O)O)c1ccccc1 | – |
| 1.11 µM | O=C(O)[C@@H]1CCCN1C(=O)[C@@H]1CCC[C@H]1S | Change in ACE response [2]: -75%; SBP decrease (Canis familiaris [3]): -18%; SBP decrease (Canis familiaris [4]): -21%; Reduction [5]: -42% |
| 1.26 µM | O=C(O)[C@@H]1CCCN1C(=O)[C@@H]1CC[C@H]1S | SBP decrease (Canis familiaris [4]): <10% |
| 5.5 µM | O=C(S[C@@H]1CC[C@H]1C(=O)N1CCC[C@H]1C(=O)O)c1ccccc1 | SBP decrease (Canis familiaris [3]): -15%; SBP decrease (Canis familiaris [4]): -17%; Reduction [6]: -60%; Reduction [5]: -45% |
| 0.58 µM | O=C(S[C@@H]1CCC[C@H]1C(=O)N1CCC[C@H]1C(=O)O)c1ccccc1 | Change in ACE response [2]: -80%; SBP decrease (Canis familiaris [3]): -15%; SBP decrease (Canis familiaris [4]): -18% |

— ChEMBL document CHEMBL1123522, “Angiotensin converting enzyme inhibitors as antihypertensive agents: 1-[(2-mercaptocycloalkyl)carbonyl]-L-prolines” (J Med Chem, 1986)
